High-throughput results deposited in PubChem BioAssay by The Scripps Research Institute Molecular Screening Center.
CTSL1 counter: Fasciola hepatica cathepsin L1 inhibitors, primary screen, counter-screen for PFM18AAP inhibitor project, biochemical, QFRET, fluorogenic peptide substrate | recombinant F. hepatica cathepsin L1, Z-Leu-Arg-MCA fluorescence | inhibition, % at 5.96 µM | 0.49% of 300,000 active | AID 1906, 2009;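 active = inhibition above the mean of all tested compounds plus 3 SD, set per screening campaign, cut at about 17% in these data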;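 also: 0% = plate median of test compound wells and 100% = 1 µM Z-Phe-Ala-diazomethylketone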
EBNA-1 inh: EBNA-1 DNA-binding inhibitors, primary screen, biochemical, fluorescence polarization | inhibition, % at 14.8 µM | 0.34% of 300,000 active | AID 1950, 2009; in the data active = inhibition above about 28%
ZTA DNA inh: ZTA (EBV) inhibition in EBNA-1 counter-screen; ZTA-DNA binding, fluorescence polarization; inhibition, % at 11 µM; 0.15% of 320,000 active; AID 2234; in the data active = inhibition above about 33%
Target sequence (P03206 whole entry, looked up): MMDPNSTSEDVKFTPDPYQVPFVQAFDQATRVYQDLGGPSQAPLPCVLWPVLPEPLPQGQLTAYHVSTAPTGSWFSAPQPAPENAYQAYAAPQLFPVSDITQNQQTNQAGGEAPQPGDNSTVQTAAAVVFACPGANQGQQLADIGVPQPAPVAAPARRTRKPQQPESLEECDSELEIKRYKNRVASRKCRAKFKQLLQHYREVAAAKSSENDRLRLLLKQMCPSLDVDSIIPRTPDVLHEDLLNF
NS3 helicase inh: inhibitors of HCV NS3 helicase, primary screen, biochemical, Cy5 molecular beacon fluorescence. Hepatitis C virus NS3 helicase. NS3 helicase DNA unwinding. inhibition, % at 10.9 µM. 0.56% of 290,000 active. AID 1800, 2009;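 active = inhibition above the mean of all tested compounds plus 3 SD, set per campaign, cut at about 35% in these data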;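 also: 0% = DMSO wells and 100% = thioflavine S control wells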
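Compound dosing – single dose, 10.9 µM nominal final, DMSO 0.8% final · System – NS3 helicase fragment of HCV · Buffer or medium – MOPS pH 6.5, MgCl2, DTT, Tween20, BSA · Signal – Cy5 beacon fluorescence read at start and 1 h · Also added – annealed dual-labelled DNA beacon duplex, ATP-started · Schedule – 1 h at 25 °C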
EBNA-1 inh conf: EBNA-1 DNA-binding inhibitors, retest, confirmation, biochemical, fluorescence polarization, triplicate; Recombinant EBNA-1 DBD, Cy5-DNA fluorescence polarization; 35% of 830 active; AID 2292, 2010; shares compounds with EBNA-1 inh; inhibition, % at 14.8 µM;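 active = mean inhibition across replicates above a set limit taken from the earlier primary screen, cut at about 28% in these data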;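 also: plate controls were EBNA-1 protein with DMSO for no effect and wells lacking EBNA-1 for full effect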
ZTA DNA inh trip: EBV Zta DNA binding inhibitors, counter-screen for EBNA-1 inhibitor project, biochemical, fluorescence polarization, triplicate; shares compounds with EBNA-1 inh; Zta-ZRE DNA binding, Cy5 fluorescence polarization; inhibition, % at 11.1 µM; 830 tested, under 10 active;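 active = mean inhibition over triplicates above a set limit taken from the primary EBNA-1 screen, cut at about 37% in these data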;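 also: purified full length Zta protein with Cy5 labeled ZRE DNA probe; 0% = Zta with DMSO and 100% = wells lacking Zta protein; inhibitors lower polarization by freeing the labeled DNA probe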
The depositor's hits bear a star; x = not tested or not shown. Hits are enriched below; roughly 1.4% of the tested compounds scored in any of these assays.

SMILES	CTSL1 counter	EBNA-1 inh	ZTA DNA inh	NS3 helicase inh	EBNA-1 inh conf	ZTA DNA inh trip
Cc1cccc(N(C)Cc2nnc(-c3cccc(Br)c3)o2)c1	7	0	-16	-6	x	x
N#Cc1c2c(c(NCc3cccnc3)n3c1nc1ccccc13)CCC2	-4	77*	2	3	31*	4
CC(C)Cn1cc(C(=O)NCc2cccs2)c2c3ccccc3n(C)c2c1=O	6	38*	-7	-2	2	11
CC(C)CC(NC(=O)CCl)c1ccccc1 (centres undefined)	15	0	0	-13	x	x
C/C(=N/NC(=O)c1ccncc1)c1ccc(NC(=O)c2ccc(Cl)cc2Cl)cc1	3	37*	2	12	31*	9
Cc1cc(NC(=O)CSc2ccc(Cl)cc2)no1	1	-2	-12	2	x	x
Cc1nc2sc3c(c2c(=O)[nH]1)CCC3	7	7	13	10	x	x
COc1cc(C(=O)NNC(=S)NC(=O)/C=C/c2ccccc2)cc(OC)c1OC	2	77*	-4	8	35*	4
CC(=O)Nc1ccc(NC(=O)c2cc(=O)c3cc(C)c(C)cc3o2)cc1	4	73*	0	1	35*	2
CC1=CC2=NC(=O)/C(=C\c3cn(C)c4ccccc34)C(=N)N2O1	1	40*	-10	-3	91*	2
Cc1ccccc1-n1c(SCC(=O)c2cc(C)n(C)c2C)nnc1-c1cccnc1	2	-3	11	0	x	x
O=c1oc2c(O)c(O)cc3c(=O)oc4c(O)c(O)cc1c4c23	5	39*	26	31	47*	37*
CC(=O)N1N=C(c2ccco2)CC1c1cccs1 (centres undefined)	1	-9	-1	6	x	x
O=C1[C@H]2[C@@H](c3ccc(F)cc3)N3C(=O)N(c4cccc(F)c4)C(=O)[C@@]3(Cc3ccccc3)[C@H]2C(=O)N1C1CCCCC1	-6	81*	6	x	9	-15
CC(=O)Nc1ccc(NC(=O)CSc2ccc(-c3cccs3)nn2)cc1	1	41*	3	-9	38*	1
COCCn1nnnc1C(c1cccc(C#N)c1)N1CCCCCC1 (centres undefined)	1	7	3	0	x	x
Cc1ccc(-c2nnn(CC(=O)NCCc3ccc4c(c3)OCO4)n2)cc1	0	44*	6	-3	10	9
CCOC(=O)c1c(NC(=O)C2C3CCC(O3)C2C(=O)O)sc(C)c1-c1ccc(C)cc1 (centres undefined)	2	-10	-7	11	x	x
COc1ccc(N=Cc2c(O)n(-c3ccc(OC)cc3)c(=O)c3ccccc23)cc1	2	65*	9	-18	56*	8
Cc1ccccc1NC(=O)CCCn1nc(C)c2c(C)n(-c3ccccc3)nc2c1=O	5	12	-2	-5	x	x
C#CCOCCOCCOCCNc1nc(N2CCOCC2)nc(N2CCN(C(=O)CCCCCCCCCCNC(=O)[C@H]([C@@H](C)CC)n3cc(CCCCN=C(N)N)nn3)CC2)n1	3	3	6	x	x	x
CCn1c(N2CCC(Cc3ccccc3)CC2)nc2c1c(=O)[nH]c(=O)n2C	3	1	6	-1	x	x
O=C1CC(N(CCc2ccccc2)C(=S)Nc2ccccc2)C(=O)N1c1ccc(Br)cc1 (centres undefined)	-1	-13	-4	-1	x	x
CCOC(=O)[C@H]1[C@H]2COc3ccc(Cl)cc3[C@@H]2N2C(=O)c3ccc(Cl)cc3NC(=O)[C@@]12C	2	77*	-2	x	82*	13
COc1cc2c(cc1NC(=O)c1cccnc1)oc1ccccc12	7	2	11	-6	x	x
CCOC(=O)c1c(C)[nH]c(C(=O)COC(=O)CCS(=O)(=O)c2ccc(C)cc2)c1C	-56	39*	1	-20	29*	6
CCc1nnc(SCC(=O)N2CCCC(N3CCN(c4ccccc4C)CC3)C2)o1 (centres undefined)	-3	-11	-8	-14	x	x
COc1ccc(-c2nnn(CC(=O)N(CC(=O)NCCC(C)C)Cc3cccs3)n2)cc1OC	4	30*	-1	-2	5	9
